Screening data (PubChem)
Hits are enriched below; roughly 4.1% of the tested compounds scored in any of these assays.
STAT1 activator: STAT1 signaling activation; NIH 3T3 STAT1-luciferase reporter, IFN-gamma, luminescence; 100% = IFN-gamma alone, no compound; activation (% of control), % at 5.5 µM; 200,000 tested, 2.6% active; AID 932;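 active = activation above the screen-wide mean activation plus 3 SD, cut at about 130% in these data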
APP 5'UTR act: activates APP 5'UTR luciferase reporter; 190,000 tested, 1% active; SH-SY5Y APP 5'UTR luciferase reporter, luminescence; zero percent = DMSO vehicle wells; activation, % at 2 µM;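 active = activation above a set limit, based on mean plus 3 SD of controls, cut at about 140% in these data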
FLuc inh counter: Photinus pyralis luciferase inhibition counter-screen; P08659; ATPLite firefly luciferase biochemical luminescence, 10 min; inhibition, % at 10 µM; 200,000 tested, 1.5% active; AID 1006;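 active = inhibition above about 50% when tested at 10 µM, limit read from the data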
Target sequence (P08659 whole entry, looked up): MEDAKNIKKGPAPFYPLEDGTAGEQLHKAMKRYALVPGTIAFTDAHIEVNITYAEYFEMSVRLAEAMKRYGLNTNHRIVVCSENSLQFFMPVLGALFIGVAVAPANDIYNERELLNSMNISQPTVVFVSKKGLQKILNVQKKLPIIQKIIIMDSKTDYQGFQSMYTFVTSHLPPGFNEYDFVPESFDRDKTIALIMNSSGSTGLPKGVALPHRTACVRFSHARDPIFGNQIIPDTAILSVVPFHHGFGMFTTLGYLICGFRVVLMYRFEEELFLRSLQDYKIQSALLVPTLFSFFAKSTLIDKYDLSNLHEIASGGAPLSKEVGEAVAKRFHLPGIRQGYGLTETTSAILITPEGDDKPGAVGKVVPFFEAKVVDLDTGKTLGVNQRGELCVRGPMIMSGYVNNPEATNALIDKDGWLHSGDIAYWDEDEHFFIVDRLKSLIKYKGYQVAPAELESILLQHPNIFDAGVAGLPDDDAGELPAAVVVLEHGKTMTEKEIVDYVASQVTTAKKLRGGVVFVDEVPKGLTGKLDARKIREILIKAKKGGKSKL
FLuc act counter: affects firefly luciferase, flagging false hits in luciferase stimulation screens | AID 1027 | activation factor at 10 µM | P08659 | ATPlite luciferase biochemical, luminescence, 10 min; 0 = ATP-free wells, 1 = DMSO control | 200,000 tested, under 10 active;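 active = luciferase activation factor, scaled between plate controls, of at least 2 with compound at 10 µM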
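Assay system: Luciferase/luciferin reagent mix; Medium: PBS as buffer for the ATP substrate; Dosing: test compounds dosed from 2 mM stocks in 100% DMSO; Times: 10 min, room temperature; Signal: luminescence from luciferase reaction; Read-out: luciferase activation; Controls: No-ATP low control, compound-free enzyme-plus-ATP high control.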
NF-kB expr up: compounds increasing NF-kB expression in human neuronal cells; NF-kB reporter expression; stronger effect = higher value; fold change at 12.5 µM; 190,000 tested, 1.6% active; AID 1239; in the data active = fold change above about 3.3
Hits are given with their value.

Screening CCOc1ccc(NC(=O)c2ccccc2CO)cc1 returned STAT1 activator inactive, APP 5'UTR act inactive, FLuc inh counter inactive, FLuc act counter inactive and NF-kB expr up inactive.
COc1cc(C(Nc2ccccn2)c2ccc3ccc(C)nc3c2O)cc(OC)c1O (stereo not drawn) was read as STAT1 activator inactive, APP 5'UTR act inactive, FLuc inh counter inactive, FLuc act counter inactive and NF-kB expr up 6.
Screening CC(=O)c1ccc(Nc2ccc(-c3ccccc3C)nn2)cc1 returned STAT1 activator 144.5, APP 5'UTR act inactive, FLuc inh counter inactive, FLuc act counter inactive and NF-kB expr up inactive.
`c1ccc(CSCc2cn3ccsc3n2)cc1` gave STAT1 activator 131.6, APP 5'UTR act inactive, FLuc inh counter inactive, FLuc act counter inactive and NF-kB expr up 8.88.
For CN(C)c1ccc(C=Nc2ccccc2)cc1 the results were STAT1 activator inactive, APP 5'UTR act inactive, FLuc inh counter inactive, FLuc act counter inactive and NF-kB expr up inactive.
For CCCNC(=O)OCc1cccnc1Sc1ccc(C)cc1 the results were STAT1 activator inactive, APP 5'UTR act inactive, FLuc inh counter inactive, FLuc act counter inactive and NF-kB expr up inactive.
Screening O=[N+]([O-])c1cccnc1N1CCN(c2ccccc2F)CC1 returned STAT1 activator inactive, APP 5'UTR act inactive, FLuc inh counter inactive, FLuc act counter inactive and NF-kB expr up inactive.
Cc1ccc(/C=N/Nc2cn[nH]c(=O)n2)o1 was read as STAT1 activator inactive, APP 5'UTR act inactive, FLuc inh counter inactive, FLuc act counter inactive and NF-kB expr up inactive.
c1ccc(CSc2ccc(-c3ccccn3)nn2)nc1 was read as STAT1 activator 133.1, APP 5'UTR act inactive, FLuc inh counter inactive, FLuc act counter inactive and NF-kB expr up inactive.
For CC(=O)Oc1ccc2c(=O)c(-c3nc4ccccc4s3)coc2c1 the results were STAT1 activator inactive, APP 5'UTR act 196, FLuc inh counter 80, FLuc act counter inactive and NF-kB expr up inactive.
Screening Cc1ccc(S(=O)(=O)CCC(=O)Nc2ccc3nc(C)sc3c2)cc1 returned STAT1 activator inactive, APP 5'UTR act inactive, FLuc inh counter inactive, FLuc act counter inactive and NF-kB expr up inactive.
Screening Cc1cc(C)nc(N2CCC(C(=O)Nc3cccc(C(F)(F)F)c3)CC2)n1 returned STAT1 activator inactive, APP 5'UTR act inactive, FLuc inh counter inactive, FLuc act counter inactive and NF-kB expr up inactive.
CC(=O)c1ccc(NC(=O)c2cnn3ccccc23)cc1 was read as STAT1 activator inactive, APP 5'UTR act inactive, FLuc inh counter inactive, FLuc act counter inactive and NF-kB expr up inactive.
For O=C(CN1CCCCCC1)Nc1cccc([N+](=O)[O-])c1 the results were STAT1 activator inactive, APP 5'UTR act inactive, FLuc inh counter inactive, FLuc act counter inactive and NF-kB expr up inactive.
For CCC(=O)c1cc2c(cc1NC(=O)c1ccccc1)OCCO2 the results were STAT1 activator inactive, FLuc inh counter inactive, FLuc act counter inactive and NF-kB expr up inactive.
For COc1cc(NC(=S)NCCc2ccc(S(N)(=O)=O)cc2)c(OC)cc1Cl the results were STAT1 activator inactive, APP 5'UTR act inactive, FLuc inh counter inactive, FLuc act counter inactive and NF-kB expr up inactive.
`NC(=O)c1c(NC(=O)c2cnccn2)sc2c1CCCC2` gave STAT1 activator 135, APP 5'UTR act inactive, FLuc inh counter inactive, FLuc act counter inactive and NF-kB expr up inactive.
For CC(C)c1ccc(NC(=S)NC2CCCCCC2)cc1 the results were STAT1 activator 140, APP 5'UTR act inactive, FLuc inh counter inactive, FLuc act counter inactive and NF-kB expr up inactive.
`COc1cccc(-c2cc(C(=O)N3CCN(C(c4ccccc4)c4ccccc4)CC3)no2)c1` gave STAT1 activator inactive, APP 5'UTR act inactive, FLuc inh counter inactive, FLuc act counter inactive and NF-kB expr up inactive.
For O=C(Nc1ccc(Cl)cc1)c1ccc2nsnc2c1 the results were STAT1 activator 149.5, APP 5'UTR act inactive, FLuc inh counter inactive, FLuc act counter inactive and NF-kB expr up 3.33.
`CCCCOc1ncnc2c1[nH]c1ccc(OCC)cc12` gave STAT1 activator inactive, APP 5'UTR act inactive, FLuc inh counter inactive, FLuc act counter inactive and NF-kB expr up inactive.
For Cc1ccc(NC(=O)c2ccc(Cl)nc2)cc1 the results were STAT1 activator 131, APP 5'UTR act inactive, FLuc inh counter inactive, FLuc act counter inactive and NF-kB expr up inactive.
Screening CCOc1ccc(-c2ccc(SC)nn2)cc1 returned STAT1 activator inactive, APP 5'UTR act inactive, FLuc inh counter 96, FLuc act counter inactive and NF-kB expr up inactive.
Screening CN=c1scc(-c2cccs2)n1/N=C/c1ccccc1O returned STAT1 activator inactive, APP 5'UTR act inactive, FLuc inh counter 94, FLuc act counter inactive and NF-kB expr up inactive.
CCOC(=O)c1c(C)[nH]c(N=Nc2cccc(C)c2)c1C was read as STAT1 activator 137.7, APP 5'UTR act 158.1, FLuc inh counter inactive, FLuc act counter inactive and NF-kB expr up 3.43.
For NC(=O)COc1ccc2oc(-c3ccccc3)cc(=O)c2c1 the results were STAT1 activator inactive, APP 5'UTR act inactive, FLuc inh counter 56, FLuc act counter inactive and NF-kB expr up inactive.
Screening Cc1cccc(C)c1NC(=O)c1ccc(-c2ccc(Cl)cc2Cl)o1 returned STAT1 activator inactive, APP 5'UTR act inactive, FLuc inh counter inactive, FLuc act counter inactive and NF-kB expr up inactive.
`COc1cccc(C(=O)Nc2nc(C)cs2)c1` gave STAT1 activator 148, APP 5'UTR act 164, FLuc inh counter inactive, FLuc act counter inactive and NF-kB expr up 3.7.
For O=C(Nc1ccn(Cc2ccccc2)n1)c1ccc(F)cc1 the results were STAT1 activator 138, APP 5'UTR act inactive, FLuc inh counter 50, FLuc act counter inactive and NF-kB expr up inactive.
Screening O=C(Nc1cc2c(cc1Br)OCCCO2)c1ccccc1 returned STAT1 activator 146, APP 5'UTR act inactive, FLuc inh counter inactive, FLuc act counter inactive and NF-kB expr up inactive.
Screening O=S(=O)(CCN(CCS(=O)(=O)C(F)(F)F)CC1CCCO1)C(F)(F)F (stereo not drawn) returned STAT1 activator inactive, APP 5'UTR act inactive, FLuc inh counter inactive, FLuc act counter inactive and NF-kB expr up inactive.
Screening Cc1ccc(S(=O)(=O)Nc2ccc(-c3nc4ccc(C)cc4s3)cc2)cc1 returned STAT1 activator inactive, APP 5'UTR act inactive and NF-kB expr up inactive.
